Source: ChEMBL document CHEMBL4513216, “Probing the Open Global Health Chemical Diversity Library for Multistage-Active Starting Points for Next-Generation Antimalarials” (ACS Infect Dis, 2020)

test: Toxicity liver stage against HepG2, at 10uM; assay type: cell-based; design: test concentration 10 uM, cell line HepG2-A16-CD81EGFP; details: human, HepG2-A16-CD81EGFP cells; read-out: INHIBITION
Procedure, shortened: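 Uninfected HepG2-A16-CD81EGFP cells, 3 × 10^3 per well, 1536-well, plated on prespotted compound at 10 μM final, parasite-free screening media added to match infected plates; puromycin 10 μM positive, DMSO 0.5% negative; run in parallel with 48 h PbLuc assay at 37 °C, 5% CO2; viability by CellTiter-Glo luminescence, normalized to controls.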

Structure (SMILES)	cytotoxicity at 10 µM
Cc1cc(C)c(N(CC(O)CNCc2ccccc2)S(C)(=O)=O)c(C)c1 (stereo unspecified)	-12.7%
CC1CN(C)CCN1C(=O)c1cnn(-c2ccc(Cl)cc2)c1 (stereo unspecified)	-22.7%
CCN(C)C(=O)CCC(=O)c1cccs1	3.9%
Clc1cccc(CNc2cnn(CCN3CCCCC3)c2)c1	0.889%
CCOc1cc(CN(C)CCOC)ccc1OC(F)F	-13.7%
Cc1oc(-c2cccc(F)c2F)nc1CN(C)CCO	-9.49%
Cc1ncc(CN2CCC(c3nc4cc(Cl)ccc4o3)CC2)s1	51.7%
Cc1nn(C)c(C)c1CCC(=O)NCc1cccnc1OC1CCCC1	-4.38%
CC(=O)NCC1CCN(C(=O)NCc2ccc3c(c2)OCCO3)CC1	-7.11%
CCc1nc(CN2CCN(C(=O)CCc3ccccc3)CC2)cs1	5.25%
COCC1c2c(cnn2C)CCN1Cc1ccc(F)cc1 (stereo unspecified)	-10.6%
CCCNC(=O)C1CCN(CC(O)c2ccccc2)CC1 (stereo unspecified)	-2.21%
Cc1nc(CNC(=O)Nc2ccc3c(c2)CCCN3C)sc1C	-3.68%
CCC(CNC(=O)OC)(OC)c1ccccc1 (stereo unspecified)	1.37%
CCn1ccnc1CN(C)c1cc(OC)ncn1	-37.5%
COC(=O)c1ccc(N2CCN(C(=O)c3ccc(O)nc3)C(C)C2)cc1 (stereo unspecified)	-4.5%
CCn1ncnc1C(C)NC(=O)COc1ccc(Cl)cc1Cl (stereo unspecified)	2.8%
CCc1ccsc1CNC(=O)CNC(=O)C(C)(C)C	-4.08%
Cn1cncc1CN1C[C@@H]2OCCN(c3ncccn3)[C@@H]2C1	-67%
Cc1ccnc(NC(=O)C2(n3cnnn3)CCCCC2)c1	-0.0864%
CC(=O)c1c(N(C)C)ccnc1C(F)(F)F	1.1%
CCCc1noc(-c2cn(CC(=O)N(CC)CC)nn2)n1	3.35%
Cc1ccc(N2CCN(C(=O)CCC(F)(F)F)C(C)C2)cc1 (stereo unspecified)	-143%

Structure (SMILES)	cytotoxicity at 10 µM
CCOc1ccccc1C(=O)NCCc1ccoc1	8.54%
CCC1CN(C(=O)c2cccc(OCc3cscn3)c2)CCO1 (stereo unspecified)	-7.51%
NC(=O)CCn1ccc(NC(=O)c2ccc(Br)o2)n1	-1.39%
N#Cc1ccccc1C(=O)N1C[C@H](CO)C[C@H](CN2CCCC2)C1	-17%
CCOc1cc(Cl)c(CN2CCC3(CCCNC3=O)C2)cc1OC (stereo unspecified)	10.6%
O=C(O)CC(NC(=O)CCCc1cccs1)c1ccc(F)cc1 (stereo unspecified)	-2.99%
CN(Cc1ccc(F)cc1)CC1(O)CCN(C(=O)c2ccncc2)C1 (stereo unspecified)	-2.25%
COCc1nc(NC(C)Cc2cc(C)n[nH]2)c2cnn(C)c2n1 (stereo unspecified)	-10%
CN(C)C(=O)COC1COC2(CCN(S(C)(=O)=O)CC2)C1 (stereo unspecified)	-1.08%
CC(C)N1CCC(N(C)c2ccnc(N(C)C)n2)CC1	-3.3%
c1cnn([C@@H]2CN(Cc3nccs3)[C@@H]3CCCO[C@@H]32)c1	9.07%
O=C(C(NCc1cccc(F)c1F)c1ccccc1)N1CCOCC1 (stereo unspecified)	8.61%
COc1cccc([C@H]2CN(C(=O)c3nnc4n3CCCC4)C[C@@H]2N)c1	-2.57%
O=C(c1cscn1)N1CCc2ncnc(-c3cccnc3)c2CC1	-1.6%
CC(C)C(=O)N1CCN(Cc2csc(-c3ncccn3)n2)CC1	-5.1%
CCc1ccc(CN2CCN(c3ccc(Cl)nn3)CC2)nc1	-2.98%
CCc1nc2n(n1)CC(NCC(=O)Nc1cc(C(C)(C)C)no1)CC2 (stereo unspecified)	-9.26%
CS(=O)(=O)c1snnc1C1CCN(Cc2cccc(O)c2)CC1	-8.91%
O=S(=O)(NCCC(O)c1cccs1)c1ccccc1 (stereo unspecified)	-3.82%
CC1(C)CC(CC(=O)N2CC(C)(C)[C@@](C)(O)C2)CC(C)(C)N1	-4.84%
CC(=O)NCCCC(=O)N1CCC(Sc2cccc(C)c2)CC1	2.06%
COCCn1ccnc1C1CCCN(c2cc(OC)nc(N)n2)C1 (stereo unspecified)	11.2%
CNC(=O)CN1CCC(NC(=O)Cn2cc(C)c3ccccc32)CC1	-4.65%

Structure (SMILES)	cytotoxicity at 10 µM
c1cnc2c(c1)nc1n2[C@@H](CNCc2nccs2)COC1	-2.66%
O=C([C@@H]1CCCN1c1nccc(Nc2ccccc2)n1)N1CCCCC1	0.325%
CCN1C(=O)C2(CCOCC2)c2cc(NC(=O)COC)ccc21	-0.82%
Cc1csc(C2(NCc3csc(C4CC4)n3)CCCC2)n1	4.32%
OCc1cc2ccccc2nc1N1CCCC1	-8.82%
Cc1cc(CN2CCN(C(=O)NC(C)c3cccs3)CC2)on1 (stereo unspecified)	-7.72%
CC(C)N1CCc2ncn(C(C)C)c2C1C(=O)N1CCN(C)CC1 (stereo unspecified)	-0.849%
CCCOC(=O)N1CCCC2(CCN(Cc3cccc(C#N)c3)C2)C1 (stereo unspecified)	-4.59%
CNC(=O)c1cc(OC)c(OC)cc1N(C)S(C)(=O)=O	-5.58%
COc1ccc(CC(=O)N2CCCC(n3cccn3)C2)cc1F (stereo unspecified)	-4.62%
COc1ccc(CCCN(C)C(=O)c2cc(Cl)c[nH]2)cc1OC	-1.24%
CC(CO)CNC(=O)c1cc2cccc(F)c2o1 (stereo unspecified)	8.13%
CN1CC(c2ccccc2)CC12CCN(C(=O)c1ccncc1)CC2 (stereo unspecified)	-7.96%
CN(C)CC(=O)N1C[C@@H]2CC[C@H](Oc3ccccc3Cl)[C@@H]2C1	3.22%
CC(=O)N1[C@H](CN(C)C)C[C@@H]2CN(C(=O)c3cnc(C)cn3)CC[C@@H]21	-2.89%
OC(COc1ccccc1)CN1CCN(c2nccs2)CC1 (stereo unspecified)	13.1%
CC(=O)c1cnc(NCCCN2CCOCC2)nc1C	-2.77%
O=C(Cn1c(=O)[nH]c2cn(-c3ccccc3)c(=O)n21)Nc1ccccc1	18.6%
CN(C)C(CNCc1nc(-c2ccsc2)no1)c1cccc(F)c1 (stereo unspecified)	12.9%
COc1ccc(-c2cn3c(n2)CO[C@@H](CNCc2ccccn2)C3)cc1	-11.8%
CC(C)[C@H](Nc1cc(-c2ccncc2)nc2ccnn12)C(N)=O	0.782%
CCN(CC)c1ncc(CNCC2CCCn3ccnc32)s1 (stereo unspecified)	-29.9%
Cc1ccc(CN2CCC3(CC2)CC(c2cccnc2)C(=O)N3C)o1 (stereo unspecified)	-2.71%

Structure (SMILES)	cytotoxicity at 10 µM
Cc1ccccc1C1(C(=O)N2CCCC(n3cncn3)C2)CC1 (stereo unspecified)	-4.37%
CN(C)C(=O)c1cn[nH]c1C1CCCN1Cc1nccn1C (stereo unspecified)	-1.08%
CC(C)N(CC(N)=O)C(=O)c1cc(F)ccc1N1CCN(C)CC1	7.66%
COc1ccc2c(OCC(=O)NCC(F)(F)F)ccnc2c1	-3.88%
O=C(O)[C@]12CCCN(C3CCOC3)C[C@H]1CN(c1ncccn1)C2 (stereo partly specified)	-97.4%
O=C(CCS(=O)(=O)C1CCCC1)NCCc1cccc(O)c1	-3.09%
COc1ccc(S(=O)(=O)C2CCN(C(=O)c3cc(C)cs3)CC2)cc1	3.07%
COC1COC2(CCN(Cc3ccccc3C)CC2)C1 (stereo unspecified)	2.84%
CC(C)(C)OC(=O)N1CCN(c2cccnc2)CC1C(=O)O (stereo unspecified)	-13.7%
Cc1cnn(CC2CN(Cc3nc(C)no3)CCO2)c1 (stereo unspecified)	-18.5%
O=C(CCc1ccsc1)N(Cc1ccccn1)C1CC1	-4.87%
Cc1noc(CC2CCN(C(=O)C(c3ccccc3C)N(C)C)CC2)n1 (stereo unspecified)	1.86%
Cc1cc(S(=O)(=O)N2C[C@H](C3CC3)[C@@H](N)C2)c(C)s1	-2.36%
O=C(c1ccco1)N1CC[C@H]2[C@H]1CCN2CC1CCOCC1	5.12%
CN1CCCCC1c1ncc2c(n1)CCN(Cc1ccccc1Cl)C2 (stereo unspecified)	-1.67%
Cc1cc(N)n(-c2ccc3nnc(C)n3n2)n1	5.89%
Cc1nn(C)cc1-c1ccnc(N2CCN(c3ccccc3)C(=O)C2)n1	-7.57%
Cc1nccn1[C@@H]1CC[C@@H](N(C)S(=O)(=O)c2ccc(F)cc2)[C@H]1O	-0.535%
CCOc1nnc(CN(CC)CC(=O)Nc2c(F)cccc2F)s1	-2.62%
CCCC1(CO)CCCN(C(=O)CNC(C)=O)C1 (stereo unspecified)	3.43%
Cc1nc(CSCCC(=O)NCc2ccc(-n3cncn3)nc2)cs1	-27.2%
CCn1c(C)cc(C(=O)NCc2cccc(NS(C)(=O)=O)c2)c1C	-2.6%
Cc1cccc(CN2C[C@@H]3CN(C(=O)c4cnccn4)C[C@@H]3C2=O)n1	3.14%

Structure (SMILES)	cytotoxicity at 10 µM
CC(=O)Nc1nc(C(=O)N2CCC(Nc3cccnn3)CC2)cs1	-4.67%
Cc1cc(C(=O)N2CCC3(CC2)COCCN(c2cccnc2)C3)[nH]n1	-2.66%
CC1C(=O)NCCN1CCOc1ccc(C#N)cc1 (stereo unspecified)	2.29%
Cc1cc(C)cc(C2(C(=O)NCC3CCN(CC(F)(F)F)C3)CC2)c1 (stereo unspecified)	-1.62%
COc1ccc(CNCC(O)c2cccc(O)c2)cc1Br (stereo unspecified)	-3.86%
CCN1CC[C@@]2(C(=O)N3CCOCC3)CCN(C(=O)CC(C)C)CC[C@@H]12	3.56%
O=C(C1CCOCC1)N(CCc1ccccc1)C1CCOC1 (stereo unspecified)	4.77%
CO[C@H]1CCN(Cc2cnn(C)c2)[C@@H]2CN(Cc3ccncc3)C[C@H]12	2.29%
O=C(c1cc2ccccc2[nH]1)N1CCC(Nc2cccnn2)CC1	-16.9%
CCc1c(O)nc2nc(N3CCCC3)nn2c1C	10%
CNC(=O)C1CCN(C(=O)c2cccn2Cc2cccs2)CC1	-3.74%
CCCc1n[nH]c(C2CN(C(=O)c3cc(C4CC4)on3)CCO2)n1 (stereo unspecified)	0.471%
CSCC(=O)N1CCOC(c2nc(C)n[nH]2)C1 (stereo unspecified)	0.986%
CC(C)c1nc(CN(C)C2CCN(CCNS(C)(=O)=O)C2)no1 (stereo unspecified)	-8.48%
O=C1C[C@@H]2CC[C@H](CN1)N2c1cc(-c2ccccc2F)nc2ccnn12	20.4%
Cc1ccc(C(=O)N(C)Cc2cc(C)on2)cn1	-3.05%
O=C1N(CCCc2ccccc2)CCCC12CCN(C(CO)CO)C2 (stereo unspecified)	-4.14%
Cc1nc(-c2ccoc2)n(CC(=O)NCC(C)C)c1C	-1.49%
Cc1ncccc1OC1(C(=O)NCc2noc(C(C)C)n2)CCNCC1	5.68%
